Results from different studies.
Effect on: cell growth or viability

| Compound | cell line | assay | conditions | IC50 |
| --- | --- | --- | --- | --- |
| C[C@H]1Oc2cc(cnc2N)-c2c(nn(C)c2C#N)CN(C)C(=O)c2ccc(F)cc21 | A-431 | – | – | > 10 µM |
| Cc1[nH]c(/C=C2\C(=O)Nc3ccc(S(=O)(=O)N(C)c4cccc(Cl)c4)cc32)c(C)c1C(=O)N1CCN(C)CC1 | human Myoblast | – | 72 h | 3.85 µM |
| COc1cc([C@@H]2c3cc4c(cc3[C@@H](O[C@@H]3O[C@@H]5CO[C@@H](C)O[C@H]5[C@H](O)[C@H]3O)[C@H]3COC(=O)[C@H]23)OCO4)cc(OC)c1O | CCD-18Co | MTS | 72 h | 40.3 µM |
| COC1=C2C[C@@H](C)C[C@H](OC)[C@H](O)[C@@H](C)/C=C(\C)[C@H](OC(N)=O)[C@@H](OC)/C=C\C=C(/C)C(=O)NC(=CC1=O)C2=O | A-431 | MTT | – | 0.048 µM |
| Cc1ccncc1-c1ccc2oc(C(=O)c3cc(O)c(O)c(O)c3)cc2c1 | HEK-293T | ATP luminescence | 72 h | 0.79 µg/mL |
| COC(=O)CN=c1scc(-c2ccccc2)n1-c1ccccc1[N+](=O)[O-] | PANC-03-27 | MTT | 72 h | 25.5 µM |
| CC(C)[C@H](N)C(=O)N1CCC[C@H]1B(O)O | TF-1 | ATP luminescence | 48 h | > 60 µM |
| COc1cccc(Oc2ccccc2NC(=O)CNC(=O)c2cccc3ccccc23)c1 | SK-N-AS | – | – | 0.125 µM |
| O=C1/C(=C/c2cc(O)c(O)c(O)c2)Oc2ccccc21 | HEK-293T | ATP luminescence | 24 h | 23 µg/mL |
| COc1cc(Nc2nccc(-c3cnn4nc(OC)ccc34)n2)cc(C(F)(F)F)c1 | NCI-H2009 | ATP luminescence | – | 0.71 µM |
| COc1ccc(C[C]2([Ti+2][C]3(Cc4ccc(OC)cc4)C=CC=C3)C=CC=C2)cc1.[Cl-].[Cl-] | HEK-293T | XTT | 72 h | > 200 µM |
| O=C(CNC(=O)c1cccc2ccccc12)Nc1ccccc1Oc1ccc(O)cc1 | SK-N-AS | – | – | 0.156 µM |
| COc1cc(-c2ncn(/C=C\C(=O)OC(C)C)n2)cc(C(F)(F)F)c1 | SKNO-1 | – | 72 h | 0.058 µM |
| C=CC(=O)Nc1cc(Nc2nccc(-c3cn(C)c4ccccc34)n2)c(OC)cc1N(C)CCN(C)C | A-431 | ATP luminescence | 72 h | 0.249 µM |
| CC(C)C[C@H](NC(=O)[C@H](Cc1ccccc1)NC(=O)c1cnccn1)B(O)O | NCI-H292 | ATP luminescence | – | 0.0093 µM |
| O=CC[C@@H](O)[C@H](O)[C@H](O)CO | A-431 | MTT | 3 h | > 6000 µM |
| COC(=O)CN=c1scc(-c2ccccc2)n1-c1ccc(C)cc1 | PANC-03-27 | MTT | 72 h | 10.8 µM |
| O=C(O)c1ccc(NC(=O)c2cc3cc(Cl)ccc3[nH]2)cc1 | SK-N-BE(2)-C | MTT | – | 21 µM |
| CC(=O)c1ccc(-c2ccc3oc(C(=O)c4cc(O)c(O)c(O)c4)cc3c2)cc1 | HEK-293T | ATP luminescence | 72 h | 1.3 µg/mL |
| COc1cccc2c1C(=O)c1c(O)c3c(c(O)c1C2=O)C[C@@](O)(C(=O)CO)C[C@@H]3O[C@H]1C[C@H](N)[C@H](O)[C@H](C)O1 | NCI-H292 | WST-1 | 72 h | 0.03 µM |
| O=C(c1cc(O)c(O)c(O)c1)c1cc2cc(-c3ccc(CO)cc3)ccc2o1 | HEK-293T | ATP luminescence | 72 h | 1 µg/mL |
| COc1cc2c(Oc3ccc(NC(=O)C4(C(=O)Nc5ccc(F)cc5)CC4)cc3F)ccnc2cc1OCCCN1CCOCC1 | human Myoblast | – | 72 h | 0.12 µM |
| O=C(NCc1ccc(CO)cc1)c1c[nH]c2ccc(Cl)cc12 | SK-N-BE(2)-C | MTT | – | 17 µM |
| COC(=O)CN=c1scc(-c2ccccc2)n1-c1ccccc1OC | PANC-03-27 | MTT | 72 h | 13.5 µM |
| [Cl-].[Cl-].[Ti+4].c1cc[cH-]c1.c1cc[cH-]c1 | HEK-293T | XTT | 72 h | > 200 µM |
| COc1ccc(Oc2ccccc2NC(=O)CNC(=O)c2cccc3ccccc23)cc1 | SK-N-AS | – | – | 0.091 µM |
| CC(=O)Oc1ccc2c(c1)C(C)=CC(C)(C)N2Cc1ccccc1 | Huh-7 | MTT | 72 h | 25 µM |
| COC(=O)CN=c1scc(-c2ccccc2)n1-c1ccccc1C | PANC-03-27 | MTT | 72 h | > 100 µM |
| C[C@@H](Oc1cc(-c2cnn(C3CCNCC3)c2)cnc1N)c1c(Cl)ccc(F)c1Cl | human Myoblast | – | 72 h | 1.84 µM |
| O=C(CNC(=O)c1cccc2ccccc12)Nc1ccccc1Oc1cccc(O)c1 | SK-N-AS | – | – | 0.192 µM |
